The record followed here is ChEMBL document CHEMBL1149885, “Active core structure of terfestatin A, a new specific inhibitor of auxin signaling” (Bioorg Med Chem, 2008).

Active and inactive are the calls of the source. The calls are words filed in the database; no cut-off is given here.

This assay deals with Arabidopsis. Description: Inhibition of indole-3-acetic acid-induced GUS reporter gene expression in Arabidopsis BA3 at 50 uM after 5 hrs. It is filed as functional, organism-based. The method, boiled down: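 Arabidopsis BA3::GUS seedlings (GUS under an auxin-responsive promoter) were grown vertically for 5 days under continuous light. They were moved into GM (0.5x MS salts, 1% sucrose, B5 vitamins, 0.2 g/L MES, pH 5.8) holding 50 µM derivative plus 1 µM IAA for 5 h. GUS was then stained histochemically with 1 mM X-Gluc at 37 °C for 3–4 h.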
A general note: In a reporter assay the amount or activity of a reporter protein is the signal.

Consider `OC[C@H]1O[C@@H](Oc2c(-c3ccccc3)cc(O)c(-c3cccc4ccccc34)c2O)[C@H](O)[C@@H](O)[C@@H]1O` (single isomer, unassigned), for which the outcome was inactive. With `CCOC(=O)CCCCOc1ccc(-c2cc(O)c(-c3ccccc3)c(O)c2O[C@@H]2O[C@H](CO)[C@@H](O)[C@H](O)[C@H]2O)cc1` the entry was “inactive”; with `CCCCOc1ccc(-c2cc(O)c(-c3ccccc3)c(O)c2O[C@@H]2O[C@H](CO)[C@@H](O)[C@H](O)[C@H]2O)cc1`, “inactive”; with `COCOc1c(-c2ccccc2)cc(O)c(-c2ccccc2)c1O`, “Active”. With `OC[C@H]1O[C@@H](Oc2cc(-c3ccccc3)c(O)cc2-c2ccccc2)[C@H](O)[C@@H](O)[C@@H]1O` the entry was “Active”. Consider `OC[C@H]1O[C@@H](Oc2c(O)cc(O)cc2-c2ccccc2)[C@H](O)[C@@H](O)[C@@H]1O`, for which the outcome was inactive. On to `CCCCOc1ccc(-c2c(O)cc(-c3ccccc3)c(O[C@@H]3O[C@H](CO)[C@@H](O)[C@H](O)[C@H]3O)c2O)cc1`, for which the outcome was inactive.

With `CC(C)COc1c(-c2ccccc2)cc(O)c(-c2ccccc2)c1O`, the outcome was inactive. With `CCCOc1c(-c2ccccc2)cc(O)c(-c2ccccc2)c1O` the entry was “Active”; with `Oc1cc(-c2ccccc2)c(OCC2CCCCC2)c(O)c1-c1ccccc1`, “inactive”; with `CCCCCCOc1c(-c2ccccc2)cc(O)c(-c2ccccc2)c1O`, “inactive”.

As for `COC(=O)c1ccc(-c2cc(O)c(-c3ccccc3)c(O)c2O[C@@H]2O[C@H](CO)[C@@H](O)[C@H](O)[C@H]2O)cc1`, the outcome was inactive. Turning to `OC[C@H]1O[C@@H](Oc2ccc(O)c(-c3ccccc3)c2O)[C@H](O)[C@@H](O)[C@@H]1O`, the outcome was inactive.

Regarding `COc1c(O[C@@H]2O[C@H](CO)[C@@H](O)[C@H](O)[C@H]2O)c(-c2ccccc2)cc(O)c1-c1ccccc1`, the result was inactive. For `CCCCOc1c(-c2ccccc2)cc(O)c(-c2ccccc2)c1O` the value was “Active”; for `Oc1cc(-c2ccccc2)c(OCC2CC2)c(O)c1-c1ccccc1`, “inactive”; for `CCOc1c(-c2ccccc2)cc(O)c(-c2ccccc2)c1O`, “Active”.

Regarding `COc1cc(-c2ccccc2)c(O[C@H]2O[C@@H](CO)[C@H](O)[C@@H](O)[C@@H]2O)c(O)c1-c1ccccc1`, the result was inactive. For `Cc1ccc(-c2c(O)cc(-c3ccccc3)c(O[C@@H]3O[C@H](CO)[C@@H](O)[C@H](O)[C@H]3O)c2O)cc1` the value was “inactive”. Take `Oc1cc(-c2ccccc2)c(OCCCCCl)c(O)c1-c1ccccc1`: the outcome was Active. As to `CCCCCOc1c(-c2ccccc2)cc(O)c(-c2ccccc2)c1O`, the result was Active. Consider `CC(=O)OC[C@H]1O[C@@H](Oc2c(-c3ccccc3)cc(O)c(-c3ccccc3)c2O)[C@H](OC(C)=O)[C@@H](OC(C)=O)[C@@H]1OC(C)=O`, for which the result was inactive.
